Assay results from ChEMBL document CHEMBL1132573, “Novel antitumor 2-cyanoaziridine-1-carboxamides” (J Med Chem, 1999).

What was measured:
MCF7 [1] = test: Cytotoxicity was measured as 50% inhibition of cell growth in drug sensitive MCF-7 breast cell line; type: functional, cell-based, Mus musculus; conditions: Homo sapiens
L1210 [2] = test: Cytotoxicity was measured as 50% inhibition of cell growth in drug sensitive L1210 leukemia cell line and is determined by MTT assay; type: functional, cell-based, Homo sapiens; conditions: Mus musculus
MCF7 [3] = test: Inhibition of cell growth in (MCF7 breast) dox cell line; type: functional, cell-based; conditions: Homo sapiens
A549 = test: Inhibition of cell growth in (A-549) lung cell line; type: functional, cell-based; conditions: Homo sapiens
RPMI-8226 [4] = test: Inhibition of cell growth in drug sensitive 8226 myeloma cell line; type: functional, cell-based; conditions: Homo sapiens
WiDr [5] = test: Inhibition of cell growth in drug sensitive WiDr colon cell line; type: functional, cell-based; conditions: Homo sapiens
MCF7 [6] = test: Inhibition of cell growth in (MCF7 breast) mitox cell line; type: functional, cell-based; conditions: Homo sapiens
L1210 [7] = test: Inhibition of cell growth in (L1210 leukemia) MDR cells determined by MTT assay; type: functional, cell-based; conditions: Mus musculus
A-375 = test: Inhibition of cell growth in (A375) melan cell line; type: functional, cell-based; conditions: Homo sapiens
WiDr [8] = test: Inhibition of cell growth in drug resistant WiDr colon cell line; type: functional, cell-based; conditions: Homo sapiens
RPMI-8226 [9] = test: Inhibition of cell growth in drug resistant 8226 myeloma cell line; type: functional, cell-based; conditions: Homo sapiens
L1210 [10] = test: Inhibition of cell growth in drug sensitive L1210 leukemia cell line determined by MTT assay; type: functional, cell-based; conditions: Mus musculus
OVCAR-3 = test: Inhibition of cell growth in (OVCAR-3) ovarian cell line; type: functional, cell-based; conditions: Homo sapiens
MCF7 [11] = test: Inhibition of cell growth in drug sensitive MCF-7 breast cell line; type: functional, cell-based; conditions: Homo sapiens
[12] = Number of colony forming cells of human stomach tumor showing sensitivity among the 1 colony forming cells tested in vitro at compound concentration of 1.0 uM; type: functional
Method in brief: (§1)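 Fresh human tumor specimens, obtained from patients at the Arizona Cancer Center, were tested as tumor-colony-forming cells in the human tumor cloning assay. Sensitivity was scored as a 50% or greater decrease in […] uptake by treated colony-forming cells relative to untreated control colony-forming cells. The value is the count of sensitive specimens among those tested.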

[13] = Number of colony forming cells of human lung tumor showing sensitivity among the 2 colony forming cells tested in vitro at compound concentration of 0.1 uM; type: functional
Method in brief: (§2)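 Fresh human tumor specimens from patients at the Arizona Cancer Center, run in the human tumor cloning (colony-forming) assay by a standard protocol. Read-out was [3H]thymine uptake by tumor-colony-forming cells.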

[14] = Number of colony forming cells of human sarcoma tumor showing sensitivity among the 8 colony forming cells tested in vitro at compound concentration of 10 uM; type: functional; method in brief: as §1
[15] = Number of colony forming cells of human sarcoma tumor showing sensitivity among the 2 colony forming cells tested in vitro at compound concentration of 0.1 uM; type: functional; method in brief: as §1
[16] = Number of colony forming cells of human melanoma tumor showing sensitivity among the 10 colony forming cells tested in vitro at compound concentration of 1.0 uM; type: functional; method in brief: as §2
[17] = Number of colony forming cells of human ovary tumor showing sensitivity among the 12 colony forming cells tested in vitro at compound concentration of 10 uM; type: functional, Female gonad; method in brief: as §2
[18] = Number of colony forming cells of human lung tumor showing sensitivity among the 2 colony forming cells tested in vitro at compound concentration of 1.0 uM; type: functional; method in brief: as §2
[19] = Number of colony forming cells of human gynecologic tumor showing sensitivity among the 4 colony forming cells tested in vitro at compound concentration of 1.0 uM; type: functional; method in brief: as §2
Breast carcinoma cell [20] = test: Number of colony forming cells of human breast tumor showing sensitivity among the 4 colony forming cells tested in vitro at compound concentration of 1.0 uM; type: functional; method in brief: as §2
[21] = Number of colony forming cells of human gynecologic tumor showing sensitivity among the 4 colony forming cells tested in vitro at compound concentration of 0.1 uM; type: functional; method in brief: as §2
Breast carcinoma cell [22] = test: Number of colony forming cells of human breast tumor showing sensitivity among the 4 colony forming cells tested in vitro at compound concentration of 0.1 uM; type: functional; method in brief: as §2
[23] = Number of colony forming cells of human ovary tumor showing sensitivity among the 11 colony forming cells tested in vitro at compound concentration of 1.0 uM; type: functional, Female gonad; method in brief: as §2
[24] = Number of colony forming cells of human myeloma tumor showing sensitivity among the 3 colony forming cells tested in vitro at compound concentration of 10 uM; type: functional; method in brief: as §2
[25] = Number of colony forming cells of human myeloma tumor showing sensitivity among the 3 colony forming cells tested in vitro at compound concentration of 0.1 uM; type: functional; method in brief: as §2
[26] = Number of colony forming cells of human ovary tumor showing sensitivity among the 12 colony forming cells tested in vitro at compound concentration of 0.1 uM; type: functional, Female gonad; method in brief: as §2
[27] = Number of colony forming cells of human sarcoma tumor showing sensitivity among the 8 colony forming cells tested in vitro at compound concentration of 1.0 uM; type: functional; method in brief: as §1
[28] = Number of colony forming cells of human stomach tumor showing sensitivity among the 1 colony forming cells tested in vitro at compound concentration of 10 uM; type: functional; method in brief: as §1
[29] = Number of colony forming cells of human myeloma tumor showing sensitivity among the 3 colony forming cells tested in vitro at compound concentration of 1.0 uM; type: functional; method in brief: as §2
[30] = Number of colony forming cells of human lung tumor showing sensitivity among the 2 colony forming cells tested in vitro at compound concentration of 10 uM; type: functional; method in brief: as §2
[31] = Number of colony forming cells of human gynecologic tumor showing sensitivity among the 4 colony forming cells tested in vitro at compound concentration of 10 uM; type: functional; method in brief: as §2
Breast carcinoma cell [32] = test: Number of colony forming cells of human breast tumor showing sensitivity among the 4 colony forming cells tested in vitro at compound concentration of 10 uM; type: functional; method in brief: as §2
[33] = Number of colony forming cells of human melanoma tumor showing sensitivity among the 10 colony forming cells tested in vitro at compound concentration of 10 uM; type: functional; method in brief: as §2
[34] = Number of colony forming cells of human stomach tumor showing sensitivity among the 1 colony forming cells tested in vitro at compound concentration of 0.1 uM; type: functional; method in brief: as §1
[35] = Number of colony forming cells of human melanoma tumor showing sensitivity among the 5 colony forming cells tested in vitro at compound concentration of 0.1 uM; type: functional; method in brief: as §2

## CCOC(=O)CNC(=O)N1CC1C#N (stereo not drawn)
MCF7 [1]
  IC50: 15 µM
L1210 [2]
  IC50: 13 µM
MCF7 [3]
  IC50: 17 µM
A549
  IC50: 24 µM
RPMI-8226 [4]
  IC50: 25 µM
WiDr [5]
  IC50: 31 µM
MCF7 [6]
  IC50: 11 µM
L1210 [7]
  IC50: 13 µM
A-375
  IC50: 51 µM
WiDr [8]
  IC50: 33 µM
RPMI-8226 [9]
  IC50: 30 µM

## CCNC(=O)N1CC1C#N (stereo not drawn)
L1210 [10]
  IC50: 14 µM
OVCAR-3
  IC50: 14 µM
MCF7 [3]
  IC50: 20 µM
A549
  IC50: 18 µM
RPMI-8226 [4]
  IC50: 22 µM
WiDr [5]
  IC50: 4 µM
MCF7 [6]
  IC50: 10 µM
L1210 [7]
  IC50: 14 µM
A-375
  IC50: 36 µM
WiDr [8]
  IC50: 7 µM
RPMI-8226 [9]
  IC50: 26 µM
MCF7 [11]
  IC50: 29 µM

## N#CC1CN1C(=O)Nc1cccnc1 (stereo not drawn)
L1210 [10]
  IC50: 11 µM
OVCAR-3
  IC50: 10 µM
MCF7 [3]
  IC50: 6.6 µM
A549
  IC50: 16 µM
RPMI-8226 [4]
  IC50: 12 µM
WiDr [5]
  IC50: 6 µM
MCF7 [6]
  IC50: 5.4 µM
L1210 [7]
  IC50: 16 µM
A-375
  IC50: 12 µM
WiDr [8]
  IC50: 18 µM
RPMI-8226 [9]
  IC50: 15 µM
MCF7 [11]
  IC50: 4.2 µM

## N#CC1CN1C(=O)Nc1ccc(F)cc1 (stereo not drawn)
L1210 [10]
  IC50: 7.3 µM
OVCAR-3
  IC50: 5.9 µM
MCF7 [3]
  IC50: 2.4 µM
A549
  IC50: 6.2 µM
RPMI-8226 [4]
  IC50: 5 µM
WiDr [5]
  IC50: 2.1 µM
MCF7 [6]
  IC50: 2.7 µM
L1210 [7]
  IC50: 5.9 µM
A-375
  IC50: 3.4 µM
WiDr [8]
  IC50: 9 µM
RPMI-8226 [9]
  IC50: 5.9 µM
MCF7 [11]
  IC50: 1.9 µM

## N=C1NC(=O)N2CC12 (stereo not drawn) [IMEXON]
[12]
  Sensitivity: 0
[13]
  Sensitivity: 0
[14]
  Sensitivity: 5
[15]
  Sensitivity: 0
[16]
  Sensitivity: 4
[17]
  Sensitivity: 8
[18]
  Sensitivity: 0
[19]
  Sensitivity: 0
Breast carcinoma cell [20]
  Sensitivity: 2
[21]
  Sensitivity: 0
Breast carcinoma cell [22]
  Sensitivity: 0
[23]
  Sensitivity: 3
[24]
  Sensitivity: 3
MCF7 [3]
  IC50: > 18 µM
A549
  IC50: > 72 µM
[25]
  Sensitivity: 3
RPMI-8226 [4]
  IC50: 17 µM
WiDr [5]
  IC50: > 72 µM
[26]
  Sensitivity: 4
[27]
  Sensitivity: 2
[28]
  Sensitivity: 1
MCF7 [6]
  IC50: > 18 µM
[29]
  Sensitivity: 3
[30]
  Sensitivity: 2
[31]
  Sensitivity: 1
Breast carcinoma cell [32]
  Sensitivity: 3
WiDr [8]
  IC50: > 72 µM
[33]
  Sensitivity: 8
[34]
  Sensitivity: 0
MCF7 [11]
  IC50: > 18 µM
[35]
  Sensitivity: 3
